Reference: PubChem BioAssay
Active and inactive are the calls of the source.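 Rule for the calls, unless noted: active = fluorescence slope after compound addition differing from the mean of all tested samples at 99.7% confidence, mostly higher but some lower; inactive = the rest.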

Legend:
[1] = inhibitors of TNFa-induced NFkB p65 translocation, primary screen, imaging, HUVEC, MLSMR starter and 10KST1 sets (AID 438;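 active = inhibition above 20% together with a positive visual image hit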;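 note: compound added about 3h40 before a 20 min TNFalpha stimulation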;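 for inhibition: signal is the nuclear over cytoplasmic p65 intensity ratio per well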); conditions: HUVEC TNFa-induced p65 nuclear translocation; cell count: measured here: nuclei count (cytotoxicity indicator), at 2.08 µM; inhibition: at 2 µM, stronger effect = higher value, 0% TNFa-plus-vehicle, 100% no-TNFa wells
[2] = endothelial E-selectin expression blockers – imaging, HUVEC, immunofluorescence, MLSMR starter and 10KST1 sets, primary screen (AID 487;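 active = visually confirmed hit in the image check and inhibition above 20%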;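 for inhibition: signal is fraction of cell area covered by stained E-selectin grains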;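 for nuclei count: 100% = median nuclei count of all wells on the same plate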); conditions: HUVEC TNFalpha-induced E-selectin immunofluorescence imaging, at 2 µM; inhibition: stronger effect = higher value; nuclei count: measured here: cell number, toxicity
[3] = Primary imaging screen for DUSP6 inhibitors that restore phospho-Erk in transfected HeLa cells, chemical complementation (AID 609;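 active = compounds giving at least 50% inhibition in the cell-based MKP-3 phosphatase rescue imaging test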;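 for inhibition: phospho-Erk level distribution per well compared with pooled transfected vehicle control wells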); conditions: HeLa MKP-3 transfected, phospho-Erk imaging KS statistic, at 10 µM, cells stimulated with TPA for 15 min
[4] = biological target: Dual specificity protein phosphatase 6 (Homo sapiens) (UniProt Q16828); test: as above; conditions: HeLa MKP-3 transfected, phospho-Erk imaging KS statistic; at 10 µM; stronger effect = higher value; cells stimulated with TPA for 15 min
Chain of Dual specificity protein phosphatase 6 (Homo sapiens) (Q16828 whole entry, looked up): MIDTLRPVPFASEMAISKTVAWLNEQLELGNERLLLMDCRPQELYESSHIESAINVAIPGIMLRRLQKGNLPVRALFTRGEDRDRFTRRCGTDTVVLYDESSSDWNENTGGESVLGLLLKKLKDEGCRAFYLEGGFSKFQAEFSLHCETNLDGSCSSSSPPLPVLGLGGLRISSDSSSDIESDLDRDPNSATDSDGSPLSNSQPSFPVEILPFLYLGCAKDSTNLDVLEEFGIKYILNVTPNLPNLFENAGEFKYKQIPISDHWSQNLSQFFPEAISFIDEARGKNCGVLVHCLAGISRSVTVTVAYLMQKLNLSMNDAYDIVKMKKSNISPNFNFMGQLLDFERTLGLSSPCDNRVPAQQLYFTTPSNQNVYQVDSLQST

[5] = biological target: Voltage-gated potassium channel subunit beta-2 (Rattus norvegicus) (UniProt P62483); test: inhibitors of rat Kvbeta2 reductase activity – biochemical, NADPH fluorescence, primary screen (AID 622;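 active = fluorescence slope higher than the sample average by over 3 SD, cut at about -0.22 in these data, passing the limit was not always enough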;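 note: slope of raw intensity against log time taken from 70 to 1610 s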); conditions: recombinant KvBeta, 4-cyanobenzaldehyde reduction, at 10 µM, stronger effect = higher value
Chain of Voltage-gated potassium channel subunit beta-2 (Rattus norvegicus) (P62483 whole entry, looked up): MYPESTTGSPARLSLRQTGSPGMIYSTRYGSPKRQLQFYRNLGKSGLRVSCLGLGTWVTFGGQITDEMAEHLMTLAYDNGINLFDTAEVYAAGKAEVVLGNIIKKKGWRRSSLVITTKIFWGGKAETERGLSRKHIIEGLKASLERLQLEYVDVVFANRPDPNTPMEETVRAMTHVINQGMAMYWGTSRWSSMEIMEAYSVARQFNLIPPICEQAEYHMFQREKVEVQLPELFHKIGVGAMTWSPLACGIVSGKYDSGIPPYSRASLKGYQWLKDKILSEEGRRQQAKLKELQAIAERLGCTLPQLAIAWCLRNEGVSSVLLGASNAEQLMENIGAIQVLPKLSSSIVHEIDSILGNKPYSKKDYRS

[6] = biological target: Voltage-gated potassium channel subunit beta-2 (Rattus norvegicus) (UniProt P62483); test: enhancers of rat Kvbeta2 NADPH turnover – biochemical, NADPH fluorescence, primary screen (AID 623;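 active = NADPH fluorescence slope more negative than the mean of all samples by about 3 SD, 99.7% confidence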;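 note: fluorescence intensity change per second fitted from 20 to 320 s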); conditions: Recombinant KvBeta, NADPH fluorescence decrease slope, 10 min; at 10 µM; stronger effect = lower value
[7] = biological target: Muscarinic acetylcholine receptor M4 (Homo sapiens) (UniProt P08173); test: M4-linked GIRK flux change, two-sided – cell-based, HEK293 M4/GIRK, thallium flux, BTC-AM, M4 allosteric agonist project, primary screen (AID 625); conditions: at 10 µM, actives lie on both sides;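 note: thallium influx through GIRK channels coupled to M4 in HEK293 cells with BTC-AM dye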
Chain of Muscarinic acetylcholine receptor M4 (Homo sapiens) (P08173 whole entry, looked up): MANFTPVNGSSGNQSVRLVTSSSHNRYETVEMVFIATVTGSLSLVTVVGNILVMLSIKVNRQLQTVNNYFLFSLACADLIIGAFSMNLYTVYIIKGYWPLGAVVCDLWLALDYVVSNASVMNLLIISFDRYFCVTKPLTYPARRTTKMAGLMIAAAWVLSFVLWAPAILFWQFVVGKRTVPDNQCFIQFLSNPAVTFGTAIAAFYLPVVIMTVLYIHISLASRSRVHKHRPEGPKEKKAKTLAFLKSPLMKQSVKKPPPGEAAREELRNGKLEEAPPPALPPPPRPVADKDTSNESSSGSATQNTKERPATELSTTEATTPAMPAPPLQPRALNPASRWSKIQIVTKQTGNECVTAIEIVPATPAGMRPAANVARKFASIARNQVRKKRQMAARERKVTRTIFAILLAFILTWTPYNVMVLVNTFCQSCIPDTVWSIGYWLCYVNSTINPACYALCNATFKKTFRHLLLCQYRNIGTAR
How it was run: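 Material – HEK293 cells with M4 receptor and GIRK channels · Buffer or medium – pH 7.3 thallium assay buffer · Doses – one dose, 10 µM final · Timing – cells overnight at 37 °C, BTC-AM loading 1 h, reads 2 min total · Measured by – kinetic fluorescence with BTC-AM dye · Controls – carbachol and DMSO controls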

[8] = inhibitors of larval lipid processing in zebrafish, primary screen, whole organism, PED6 fluorescence, gall bladder and intestine (AID 686;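 active = a full or partial loss of lipid-probe fluorescence in the fish gall bladder, intestine or both, judged by eye; inactive = no fluorescence loss, or compound toxic to the fish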;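 note: larvae 5 to 7 days old with five fish per well; signal comes from phospholipase A2 cleavage of quenched PED6 carried via bile; overnight exposure to compound and PED6 before scoring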); conditions: Zebrafish larvae PED6 lipid processing, fluorescence scoring; screened at 20 µM (by protocol)
How it was run: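 system = live zebrafish larvae aged 5-7 days, whole organism | probe or stimulus = ingested quenched lipid PED6 at 100 nM | doses = 20 µM single dose | timing = overnight exposure | detection = fluorescence microscopy with visual scoring of gall bladder and intestine | read-out = visual per-well fluorescence inhibition score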

[9] = loss of swimming-algae plug formation – whole organism, Chlamydomonas reinhardtii, WT vs cilia-less mutant, absorbance, 96-well, primary screen (AID 463189;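 active = inhibition at or above 50% relative to wild type and mutant plate controls; inactive = inhibition below 50%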;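 note: 0% = wild type cc124 cells in DMSO and 100% = ciliumless bld1 mutant cells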); conditions: Chlamydomonas reinhardtii gravitaxis, OD600 absorbance, 2 days; at 10 µM; stronger effect = higher value
[10] = measured here: cell density z-score
[11] = measured here: nuclear c-Myc green intensity z-score
[12] = measured here: nuclear pErk red intensity z-score, stronger effect = higher value

SMILES	cell count [1]	inhibition [1]	inhibition [2]	nuclei count [2] [%]	z-score [3, 10]	z-score [3, 11]	z-score [3, 12]	inhibition [4]	fluorescence slope [5]	NADPH fluorescence slope [6]	fluorescence slope [7]	outcome [8]	inhibition [9]
CCn1c(SCC(=O)NCc2ccco2)nnc1-c1ccc(N)cc1	669	-1% (inactive)	19.4% (inactive)	189	-0.439	0.193	-0.177	-3.95% (inactive)	-0.491 (inactive)	-4.4e-05 (inactive)	0.00557 (inactive)	inactive	6.36% (inactive)
CCc1ccc(-c2cn3nc(C)c(C)nc3n2)cc1	539	-0.3% (inactive)	5.5% (inactive)	143	0.256	-1.56	-0.591	9.91% (inactive)	-0.0112 (inactive)	2.5e-06 (inactive)	0.00271 (inactive)	inactive	23.7% (inactive)
C=CCn1c(SCC(=O)c2ccc(NS(=O)(=O)c3ccccc3)cc2)nnc1-c1cccs1	682	3.2% (inactive)	-98.4% (inactive)	156	-0.412	-0.46	0.993	-13.3% (inactive)	-0.473 (inactive)	-4.5e-05 (inactive)	0.00636 (inactive)	inactive	-10.7% (inactive)
CCOC(=O)c1[nH]c2ccc(C)cc2c1N	678	-29.2% (inactive)	-53.9% (inactive)	207	-1.62	0.0814	1.41	-5.95% (inactive)	-0.46 (inactive)	-4.7e-05 (inactive)	0.00561 (inactive)	inactive	-1.56% (inactive)
CC(=O)Nc1ccc(NCC(O)COc2ccccc2)cc1 (stereo not given)	374	6.4% (inactive)	6.8% (inactive)	81.4	-1.13	-0.751	0.509	-2.59% (inactive)	-0.495 (inactive)	-6.3e-05 (inactive)	0.00402 (inactive)	inactive	22.2% (inactive)
COc1ccccc1NC(=O)Nc1nnc(C(C)C)s1	702	-3.3% (inactive)	-24.3% (inactive)	157	-0.239	-0.311	0.0371	-5.81% (inactive)	-0.476 (inactive)	-1.2e-05 (inactive)	0.00885 (inactive)	inactive	3.73% (inactive)
CCOc1ccc(-c2nc(C#N)c(NCC(C)C)o2)cc1	402	-4% (inactive)	-45.5% (inactive)	159	-1.19	-0.813	2.25	-2.69% (inactive)	-0.474 (inactive)	-8e-05 (inactive)	0.00573 (inactive)	inactive	-4.03% (inactive)
COC(=O)c1cc(Br)c(=O)n(-c2cc(C)on2)c1	650	-3.9% (inactive)	23.3% (inactive)	115	-0.164	-1.68	0.836	-2.91% (inactive)	-0.438 (inactive)	-1.4e-05 (inactive)	0.00456 (inactive)	inactive	8.55% (inactive)
COc1ccc2[nH]c(C)c(C(=O)CN3CCOCC3)c2c1	640	7.2% (inactive)	-85.7% (inactive)	184	-1.08	1.22	0.499	-1.98% (inactive)	-0.466 (inactive)	-6.6e-05 (inactive)	0.00952 (inactive)	inactive	13.2% (inactive)
COC(=O)CCc1c(C)[nH]c(=S)[nH]c1=O	364	-0.7% (inactive)	-74.5% (inactive)	111	-0.296	-0.397	-1.03	-4.78% (inactive)	-0.521 (inactive)	-2.4e-05 (inactive)	0.00625 (inactive)	inactive	-5.54% (inactive)
CC(C)CSc1nc(N2CCOCC2)c2c(c1C#N)CC(C)(C)SC2	574	-6% (inactive)	-69.8% (inactive)	145	-0.439	-0.915	-0.541	-5.81% (inactive)	-0.424 (inactive)	-8.1e-05 (inactive)	0.00667 (inactive)	inactive	25.7% (inactive)
Cc1ccc(-c2nn(C)c(=O)c3ccccc23)cc1CNC(=O)CSc1nc2ccccc2o1	547	3.6% (inactive)	21.6% (inactive)	106	-1.01	1.51	0.619	1.98% (inactive)	-0.419 (inactive)	-5.4e-05 (inactive)	0.00502 (inactive)	inactive	22.8% (inactive)
C=CCNc1nc(C)nc(OC)n1	634	-0.1% (inactive)	69.9% (active)	85.8	-3.44	2.82	1.07	14.7% (inactive)	-0.481 (inactive)	-4.7e-05 (inactive)	0.00536 (inactive)	inactive	-10.1% (inactive)
O=C1C=C(O)CC(c2ccc(Cl)c(Cl)c2)C1 (stereo not given)	606	4.8% (inactive)	-56.5% (inactive)	115	0.34	0.0724	0.952	14.7% (inactive)	-0.41 (inactive)	-4.9e-05 (inactive)	0.00481 (inactive)	inactive	-8.94% (inactive)
CC1(C)Cc2c(c(-c3ccco3)[nH]c(=O)c2C#N)CS1	706	-0.5% (inactive)	-101% (inactive)	143	0.203	0.427	1.52	-11.5% (inactive)	-0.388 (inactive)	-9.3e-05 (inactive)	0.00494 (inactive)	inactive	3.67% (inactive)
Nc1nnnn1/N=C/c1cccc(Oc2ccccc2)c1	539	-12.1% (inactive)	65.8% (inactive)	88.7	1.62	-1.31	-1.66	21% (inactive)	-0.523 (inactive)	-1.8e-05 (inactive)	0.00678 (inactive)	inactive	13.4% (inactive)
CCOCCn1c(SCc2c(F)cccc2Cl)nc2c1c(=O)[nH]c(=O)n2C	620	3.9% (inactive)	-40.4% (inactive)	114	-0.473	0.0694	0.197	-9.53% (inactive)	-0.472 (inactive)	-4.5e-05 (inactive)	0.00638 (inactive)	inactive	-4.7% (inactive)
Cc1ccccc1N1C(=O)C2ON(c3ccccc3)C(c3cccnc3)C2C1=O (stereo not given)	541	-7% (inactive)	20.1% (inactive)	88.7	1.39	0.945	-1.38	7.7% (inactive)	-0.502 (inactive)	-4.4e-05 (inactive)	0.00555 (inactive)	inactive	-7.8% (inactive)
Cc1cc(C)c(C#N)c(OCC(=O)c2ccccc2)n1	450	-5.3% (inactive)	-69% (inactive)	156	-0.815	1.05	0.134	-3.95% (inactive)	-0.405 (inactive)	-3.4e-05 (inactive)	0.00481 (inactive)	inactive	-6.74% (inactive)
CCOC(=O)c1[nH]c2cc3c(cc2c1NC(=O)CN1CC(C)CC(C)C1)OCO3 (stereo not given)	527	1.2% (inactive)	5.3% (inactive)	167	0.5	-1.18	-0.714	9.91% (inactive)	-0.329 (inactive)	-8.9e-06 (inactive)	0.00584 (inactive)	inactive	-3.44% (inactive)
